# Screens as filed in PubChem BioAssay.
# Shown are actives, neighbours in structure and some others; about 2.5% of the full set was active somewhere.
# T cell modulator: T cell immune modulators affecting CD8 T cell-vesicle binding; 2C CD8+ T cell-vesicle binding, flow cytometry; stronger effect = lower value; response (vesicle binding), % at 7 µM; 0.068% of 330,000 active; AID 2052;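 active = response, share of CD8 T cells binding vesicles, and their 90th percentile fluorescence all below set limits, cut at about 80% in these data, passing the limit was not always enough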;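 note: values below 100% mean blocked vesicle binding to the CD8+ T cells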
#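 Assay system: 2C TCR transgenic mouse naive CD8+ T cells, MACS-purified | Read-out: CD8+ gate FL2 mean fluorescence as % of same-row positive control | Signal: High-throughput flow cytometry with anti-B7-1 and anti-CD8 staining | Timing: Binding step 1.5 h, 37 °C, antibody labelling 20 min, ice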
# MEKK3 PB1 HTS: modulators (inhibitors or enhancers) of MEK5 binding to human MEKK3 PB1 domain. Q99759. bead-based flow cytometry, Alexa488-MEK5 binding to MEKK3; actives lie on both sides; 0 = blocked by unlabeled MEK5, 100 = vehicle. binding response (% of control), % at 10 µM. 1.4% of 290,000 active. AID 1529;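 active = binding response more than 3 SD above or below the average of its plate-row segment, actives on both sides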;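 note: Alexa488 bead fluorescence after subtracting the streptavidin-only scavenger bead signal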
# MEKK2mut PB1 HTS: signal of MEK5 binding to mutant human MEKK2 PB1 domain; bead flow cytometry, Alexa488-MEK5 binding to MEKK2 mutant; 0.35% of 290,000 active; percent response, % at 10 µM; in the data active = percent response above about 24%, passing the limit was not always enough
# MEKK2wt PB1 HTS: raises or lowers MEK5 binding to wildtype human MEKK2 PB1 domain | 1.1% of 290,000 active | bead flow cytometry, Alexa488-MEK5 binding to MEKK2 WT; actives lie on both sides | Q9Y2U5 | binding response (% of control), % at 10 µM; in the data active = binding response below about 67% or above about 130%
# UCH37 DUB inh: inhibitors of human deubiquitinating enzyme UCH37 | purified proteasome/UCH37, Ub-AMC cleavage fluorescence | inhibition, % (no concentration beside the values) | 0.33% of 330,000 active;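 active = mean inhibition over replicate wells above about 20%, limit read from the data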;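 note: 0% = compound-free wells with enzyme and 100% = wells lacking proteasome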
# Target sequence (Q9Y5K5 whole entry, looked up): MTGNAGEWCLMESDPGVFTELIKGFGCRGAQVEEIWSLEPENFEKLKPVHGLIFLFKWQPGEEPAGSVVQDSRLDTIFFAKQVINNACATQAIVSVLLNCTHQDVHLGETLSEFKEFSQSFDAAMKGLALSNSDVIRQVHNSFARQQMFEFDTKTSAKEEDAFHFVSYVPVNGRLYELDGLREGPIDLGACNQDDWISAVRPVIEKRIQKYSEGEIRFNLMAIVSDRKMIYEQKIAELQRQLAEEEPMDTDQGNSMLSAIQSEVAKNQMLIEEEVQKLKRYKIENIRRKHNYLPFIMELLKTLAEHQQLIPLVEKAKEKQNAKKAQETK
#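 Material: human UCH37 enzyme supplied as purified proteasome complex / Amount: 0.15 nM proteasome as dispensed / Buffer or medium: pH 7.4 Tris-HCl (50 mM) with ovalbumin, ATP-MgCl2, DTT / Times: preincubation 30 min, reaction 25 min, room temperature / Technique: AMC fluorescence from Ub-AMC cleavage, excitation 355 nm, emission 460 nm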
# Rce1 inhib: inhibitors of yeast Ras-converting enzyme; yeast membranes, quenched prenylated peptide cleavage fluorescence; calls only; 0.27% of 290,000 active; AID 2563;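 active = fall in fluorescence gain of 50% or more versus controls, with final raw signal at or below 3038400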;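 note: plate controls were neutral control wells for no effect and wells lacking membranes for full effect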
# Target sequence (Q03530 whole entry, looked up): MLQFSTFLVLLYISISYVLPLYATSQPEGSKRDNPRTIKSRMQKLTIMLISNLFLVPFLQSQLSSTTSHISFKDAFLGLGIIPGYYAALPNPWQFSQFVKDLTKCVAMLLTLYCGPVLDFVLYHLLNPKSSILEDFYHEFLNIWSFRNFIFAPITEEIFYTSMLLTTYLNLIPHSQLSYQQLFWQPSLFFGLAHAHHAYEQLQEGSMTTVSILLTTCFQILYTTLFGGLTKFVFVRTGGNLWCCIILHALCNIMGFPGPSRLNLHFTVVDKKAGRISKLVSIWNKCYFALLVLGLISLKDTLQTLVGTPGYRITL
# * hit, by the source's call; i = inactive; . = not tested or not shown; + = active, no number; [ ] = another dose, or the depositor's remark.
SMILES,T cell modulator,MEKK3 PB1 HTS,MEKK2mut PB1 HTS,MEKK2wt PB1 HTS,UCH37 DUB inh,Rce1 inhib
O=C(CNc1cc(S(=O)(=O)N2CCCC2)ccc1OCC(F)(F)F)Nc1cc(Cl)cc(Cl)c1,212,104,3,108,3,i
CCOc1ccc(CCNC(=O)CCS(=O)(=O)c2ccc(C)cc2)cc1OCC,0.0*,105,6,103,0,i
Cc1c2c(n3c(nc4ccccc43)c1C#N)N(CCCN(C)C)CC2,174,92,-42,96,i,+
Cc1[nH]c2ccccc2c1C=NNC(=O)CNC(=O)COc1ccccc1,.,.,.,.,3,.
Nc1nonc1-n1nnc(C(=O)NN=Cc2cccc(Cl)c2)c1CN1CCOCC1,.,.,.,.,5,.
N#CC[C@H](Cc1ccccc1)N1CC[C@@H](NC(=O)OCc2ccccc2)CCC1=O,157,106,2,119,23*,i
Cc1ccc(C(=O)NN=C2CCc3ccccc32)c(C)c1,.,.,.,.,0,.
Cc1ccc2cc(CN(C(=O)c3ccco3)c3ccccc3C)c(=O)[nH]c2c1,128,104,14,100,0,i
S=C(Nc1ccccc1)Nc1ccc(OCc2ccc(Cl)cc2Cl)cc1,419,98,-8,97,4,i
Cc1c(C)n(C)c2ccc(C(=O)NCCCN3CCN(c4ccc(F)cc4)CC3)cc12,207,98,7,134*,0,i
COc1cccc(/C=N/NC(=O)c2nnn(-c3nonc3N)c2C(C)C)c1OCc1ccc(F)cc1,252,103,2,102,.,+
COc1ccc(C2CC(c3cccs3)=NN2C(=O)CSc2nc3c(cnn3-c3ccccc3)c(=O)[nH]2)cc1 (stereo not drawn),433,105,2,91,-53,i
CC1(C)CC(=NNC(=O)c2n[nH]c3c2CCC3)CC(C)(C)N1,626,100,1,99,31*,i
O=C(COc1ccc(Cl)cc1[N+](=O)[O-])N1CCCCCC1,31*,99,-3,94,.,i
OC[C@@H](O)[C@@H](O[C@H]1O[C@H](CO)[C@@H](O)[C@H](O)[C@H]1O)[C@H](O)[C@@H](O)CO,571,81,5,-4.0*,4,i
CC(C)N1CCN(S(=O)(=O)c2ccc3ccccc3c2)CC1,167,102,0,104,6,+
O=C(Nc1cc(Cl)cc(Cl)c1)c1coc(=O)c(Br)c1,100,92,-20,83,.,+
Cc1cc(Cl)c2oc(C(=O)N3CCN(C(=O)c4ccco4)CC3)c(C)c2c1,313,102,3,102,7,+
COC(=O)NN=Cc1ccc(-c2ccc(Cl)c(Cl)c2)o1,.,.,.,.,2,.
Cc1cc(C)c2c(CC(=O)O)coc2c1,266,97,2,99,29*,i
CCn1nc(C)c(CN2CCC(C(=O)Nc3cccc(-c4cccc(Cl)c4)c3)CC2)c1C,361,100,12,146*,7,i
Cc1cc(C)n2cc(CSCc3ccco3)nc2n1,200,94,-2,100,-2,i
Cc1cc(NN=Cc2cccc(Br)c2)nc2ccccc12,.,.,.,.,-1,.
Nc1ccccc1Oc1ccc2ccccc2c1,229,101,-2,94,.,+
O=C(COC(=O)C1CCC1)NC(=O)c1ccccc1,0.0*,.,.,.,3,i
SMILES,T cell modulator,MEKK3 PB1 HTS,MEKK2mut PB1 HTS,MEKK2wt PB1 HTS,UCH37 DUB inh,Rce1 inhib
Cc1oc(-c2cccc(Cl)c2)nc1CN1CCC(C(=O)NCCCN2CC(C)CC(C)C2)CC1 (stereo not drawn),418,101,18,139*,2,i
CNC(=O)CSc1nnc(-c2cc(C)cc(C)c2)o1,343,102,5,102,2,i
Cc1ccc(S(=O)(=O)N=Cc2ccc(N(C)C)cc2)cc1,.,.,.,.,4,.
CC1=NN(c2ccccc2)C(=O)/C1=C\c1ccc(Br)s1,469,105,-1,98,5,+
CC(=O)Oc1ccc2oc(/C=C/N(C)C)c([N+](=O)[O-])c2c1,593,102,7,102,22*,i
CCn1cc(/C=C2\SC(=O)N(CC(=O)Nc3ccc4c(c3)OCO4)C2=O)c2ccccc21,486,102,14,100,0,.
Cc1ccc(C2OC(=O)C=C2c2ccccc2)cc1 (stereo not drawn),323,.,.,.,24*,i
O=C(Cc1ccccc1)Nc1ccc(S(=O)(=O)N2CCOCC2)cc1,449,100,2,98,3,i
Cc1ccc(-n2[nH]c(C)c(C=Nn3c(C)nc4ccccc4c3=O)c2=O)cc1,.,.,.,.,0,.
COc1ccc2c(c1)c1ncn(CCN3CCCCC3)c(=O)c1n2C,300,78,-2,88,-311,+
O=C(/C=C/c1ccccc1)Nn1c(-c2cccs2)nc2ccccc2c1=O,226,104,1,106,2,i
COCc1cc(C)n(CC(=O)NCc2ccccc2)c(=O)c1C#N,374,119,0,112,.,+
O=C(O)c1ccc(C=NNC(=O)C(O)(c2ccccc2)c2ccccc2)cc1,.,.,.,.,2,.
Cc1cc(NN=Cc2ccc(Cl)cc2)nc(NCc2ccccc2)n1,.,.,.,.,6,.
N#Cc1c(NCCN)nc(NCc2ccccc2)c2c1CCN(Cc1ccccc1)C2,.,104,36*,169*,.,.
O=C(NN=Cc1ccc([N+](=O)[O-])cc1)c1cccs1,.,.,.,.,12,.
CN(C)CCNc1ncnc2ccccc12,287,98,-5,99,2,i
CNC(=O)c1cc(C(=O)c2ccc(F)cc2C(F)(F)F)c[nH]1,0.0*,108,6,104,5,i
COc1cc(C=NNC(=O)c2c(-c3ccccc3)noc2C)ccc1O,.,.,.,.,5,.
O=C(CC1SC(=Nc2ccccc2)N(CCCO)C1=O)Nc1ccc(Cl)cc1 (stereo not drawn),241,104,-2,111,2,i
FCCCOc1ccc(C=NOCc2c(Cl)cccc2Cl)cc1,.,.,.,.,2,.
C/C(CC(=O)N1CCN(C=O)CC1)=N\NC(=O)c1cccc([N+](=O)[O-])c1,239,108,5,15*,.,i
O=Cc1cc(N=Nc2ccc(S(=O)(=O)O)cc2)ccc1O,366,.,.,.,21*,i
O=C(CNc1cccc2ccccc12)NN=Cc1ccc[nH]1,.,.,.,.,-1,.
O=C(COC(=O)/C=C/c1ccc(F)cc1)Nc1ccccc1-c1ccccc1,240,69*[inhibitor],-2,96,2,i
O=C(/C=C/c1cn(CC(O)CN2CCCCC2)c2ccccc12)c1cccs1 (stereo not drawn),193,105,7,118,2,i
COc1ccc(C(=O)Nc2ccccc2C(=O)NN=Cc2ccccn2)cc1OC,.,.,.,.,3,.
Cc1nn(CC(=O)NCCCN2CCC(Cc3ccccc3)CC2)c(=O)c2cc(-c3ccccc3)nn12,294,108,48*,161*,5,i
C=C1CCC[C@]2(C)C[C@H]3OC(=O)C(CNCC(C)C)[C@H]3CC12 (stereo partly drawn),120,106,6,106,21*,i
Cc1[nH][nH]c(=O)c1C(c1cc(Br)ccc1O)c1c(C)[nH][nH]c1=O,289,105,3,103,5,i
